# From ChEMBL document CHEMBL4732105, “First orally bioavailable prodrug of proteolysis targeting chimera (PROTAC) degrades cyclin-dependent kinases 2/4/6 in vivo” (Eur J Med Chem, 2021)
# Activity calls are given as the source filed them. No cut-off for these calls is given here.
# Experiments:
# [1] = target: Protein cereblon/Cyclin-dependent kinase 2 (Homo sapiens) (UniProt P24941+Q96SW2); experiment: Protac activity at CRBN/CDK2 in human A-375 cells assessed as induction of CDK2 protein degradation at 1000 nM by Western blot analysis; assay type: cell-based; settings: time hrs <=12, TDE = time-dependent effect
# Procedure, shortened: (§1)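 B16F10 and A375 cells treated with DMSO or serial dilutions of compound for 12 h (concentration series), or for the indicated times (time course). CDK2, CDK4 and CDK6 protein levels determined by western blot.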
# A-375 [2] = experiment: Induction of apoptosis in human A-375 cells assessed as early apoptotic cells at 250 nM incubated for 48 hrs by Annexin V-FITC/PI staining based flow cytometry (reference value: 2.82%); assay type: functional
# B16-F10 [3] = experiment: Induction of apoptosis in mouse B16F10 cells assessed as necrotic cells at 500 nM incubated for 48 hrs by Annexin V-FITC/PI staining based flow cytometry (reference value: 0.21%); assay type: functional
# A-375 [4] = experiment: Induction of apoptosis in human A-375 cells incubated for 48 hrs by Annexin V-FITC/PI staining based flow cytometry; assay type: functional, cell-based; settings: dose nM <=1000, time 48.0 hrs
# [5] = target: Protein cereblon/Cyclin-dependent kinase 6 (Homo sapiens) (UniProt Q00534+Q96SW2); experiment: Protac activity at CRBN/CDK6 in human A-375 cells assessed as induction of CDK6 protein degradation after 12 hrs by Western blot analysis; assay type: cell-based; settings: dose 62.5-1000 nM; procedure, shortened: as §1
# B16-F10 [6] = experiment: Induction of apoptosis in mouse B16F10 cells assessed as early apoptotic cells at 500 nM incubated for 48 hrs by Annexin V-FITC/PI staining based flow cytometry (reference value: 3.52%); assay type: functional
# [7] = target: Protein cereblon/Cyclin-dependent kinase 4 (Homo sapiens) (UniProt P11802+Q96SW2); experiment: Protac activity at CRBN/CDK4 in human A-375 cells assessed as induction of CDK4 protein degradation after 12 hrs by Western blot analysis; assay type: cell-based; settings: dose 62.5-1000 nM; procedure, shortened: as §1
# A-375 [8] = experiment: Induction of apoptosis in human A-375 cells assessed as late apoptotic cells at 1000 nM incubated for 48 hrs by Annexin V-FITC/PI staining based flow cytometry (reference value: 3.28%); assay type: functional
# B16-F10 [9] = experiment: Induction of apoptosis in mouse B16F10 cells incubated for 48 hrs by Annexin V-FITC/PI staining based flow cytometry; assay type: functional, cell-based; settings: dose nM <=1000, time 48.0 hrs
# A-375 [10] = experiment: Induction of apoptosis in human A-375 cells assessed as increase in cleaved caspase 3 level incubated for 48 hrs by Western blot analysis; assay type: functional, cell-based; settings: dose nM <=2000, time 48.0 hrs
# Procedure, shortened: (§2)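 A375 and B16F10 cells incubated with compound for 48 h. Cleaved caspase-3, cleaved PARP, total P53, Bcl-2 and Bax measured by western blot.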
# [11] = target: Protein cereblon/Cyclin-dependent kinase 2 (Mus musculus) (UniProt P97377+Q8C7D2); experiment: Protac activity at CRBN/CDK2 in mouse B16F10 cells assessed as induction of CDK2 protein degradation at 500 nM by Western blot analysis; assay type: cell-based; settings: B16-F10, time hrs <=12, TDE = time-dependent effect; procedure, shortened: as §1
# A-375 [12] = experiment: Induction of apoptosis in human A-375 cells assessed as increase in P-53 level upto 2000 nM incubated for 48 hrs by Western blot analysis; assay type: functional, cell-based; settings: dose nM <=2000, time 48.0 hrs; procedure, shortened: as §2
# A-375 [13] = experiment: Induction of apoptosis in human A-375 cells assessed as increase in cleaved PARP level incubated for 48 hrs by Western blot analysis; assay type: functional, cell-based; settings: dose nM <=2000, time 48.0 hrs; procedure, shortened: as §2
# [14] = target: T1, Protein cereblon/Cyclin-dependent kinase 4 (Mus musculus) (UniProt P30285+Q8C7D2); experiment: Protac activity at CRBN/CDK4 in mouse B16F10 cells assessed as induction of CDK4 protein degradation at 100 nM for 6 hrsin presence of Ribociclib by Western blot analysis; assay type: cell-based; settings: B16-F10, time 6.0 hrs
# [15] = AUC (0 to 12 hrs) in Sprague-Dawley rat at 10 mg/kg, iv; assay type: ADME, organism-based; set-up: time < 12 hr, route intravenous, dose 10 mg/kg; settings: in vivo
# [16] = target: T1, Protein cereblon/Cyclin-dependent kinase 4 (Mus musculus); experiment: Protac activity at CRBN/CDK4 in mouse B16F10 cells assessed as induction of CDK4 protein degradation at 100 nM for 6 hrsin presence of Pomalidomide by Western blot analysis; assay type: cell-based; settings: B16-F10, time 6.0 hrs
# Procedure, shortened: (§3)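 B16F10 cells pre-treated 2 h with DMSO, pomalidomide (10 μM), MG132 (20 μM) or a parent CDK ligand, then exposed to 100 nM degrader for 6 h. CDK2/4/6 protein levels read by western blot.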
# [17] = target: T1, Protein cereblon/Cyclin-dependent kinase 4 (Mus musculus); experiment: Protac activity at CRBN/CDK4 in mouse B16F10 cells assessed as induction of CDK4 protein degradation at 100 nM for 6 hrsin presence of methyl 6-(7-cyclopentyl-6-(dimethylcarbamoyl)-7H-pyrrolo[2,3-d]pyrimidin-2-ylamino)nicotinate by Western blot analysis; assay type: cell-based; settings: B16-F10, time 6.0 hrs; procedure, shortened: as §3
# A-375 [18] = experiment: Induction of cell cycle arrest in human A-375 cells assessed as accumulation at G2 phase at 250 uM incubated for 48 hrs by propidium iodide staining based flow cytometry (reference value: 12.42%); assay type: functional
# Procedure, shortened: (§4)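 Tumor cells incubated 48 h in complete medium with compound or DMSO at various concentrations, stained with propidium iodide, and DNA content read by flow cytometry. G0/G1, S and G2/M fractions reported; mean ± SD, n = 3, Student's t-test.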
# B16-F10 [19] = experiment: Induction of apoptosis in mouse B16F10 cells assessed as early apoptotic cells at 125 nM incubated for 48 hrs by Annexin V-FITC/PI staining based flow cytometry (reference value: 3.52%); assay type: functional
# A-375 [20] = experiment: Induction of cell cycle arrest in human A-375 cells assessed as accumulation at G1 phase at 250 uM incubated for 48 hrs by propidium iodide staining based flow cytometry (reference value: 58.26%); assay type: functional; procedure, shortened: as §4
# B16-F10 [21] = experiment: Induction of apoptosis in mouse B16F10 cells assessed as late apoptotic cells at 250 nM incubated for 48 hrs by Annexin V-FITC/PI staining based flow cytometry (reference value: 0.551%); assay type: functional
# B16-F10 [22] = experiment: Induction of apoptosis in mouse B16F10 cells assessed as increase in bax level upto 1000 nM incubated for 48 hrs by Western blot analysis; assay type: functional, cell-based; settings: dose nM <=1000, time 48.0 hrs; procedure, shortened: as §2
# B16-F10 [23] = experiment: Induction of cell cycle arrest in mouse B16-F10 cells assessed as accumulation at G2 phase at 25 uM incubated for 48 hrs by propidium iodide staining based flow cytometry (reference value: 18.22%); assay type: functional
# B16-F10 [24] = experiment: Induction of apoptosis in mouse B16F10 cells assessed as necrotic cells at 250 nM incubated for 48 hrs by Annexin V-FITC/PI staining based flow cytometry (reference value: 0.21%); assay type: functional
# B16-F10 [25] = experiment: Induction of apoptosis in mouse B16F10 cells assessed as increase in P-53 level upto 1000 nM incubated for 48 hrs by Western blot analysis; assay type: functional, cell-based; settings: dose nM <=1000, time 48.0 hrs; procedure, shortened: as §2
# [26] = target: T1, Protein cereblon/Cyclin-dependent kinase 4 (Mus musculus); experiment: Protac activity at CRBN/CDK4 in mouse B16F10 cells assessed as induction of CDK4 protein degradation after 12 hrs by Western blot analysis; assay type: cell-based; settings: B16-F10, dose 62.5-1000 nM; procedure, shortened: as §1
# A-375 [27] = experiment: Induction of cell cycle arrest in human A-375 cells assessed as accumulation at G2 phase at 500 uM incubated for 48 hrs by propidium iodide staining based flow cytometry (reference value: 12.42%); assay type: functional; procedure, shortened: as §4
# B16-F10 [28] = experiment: Induction of apoptosis in mouse B16F10 cells assessed as viable cells at 500 nM incubated for 48 hrs by Annexin V-FITC/PI staining based flow cytometry (reference value: 95.9%); assay type: functional; settings: read-out: Activity
# T1 sequence (P30285 whole entry, looked up): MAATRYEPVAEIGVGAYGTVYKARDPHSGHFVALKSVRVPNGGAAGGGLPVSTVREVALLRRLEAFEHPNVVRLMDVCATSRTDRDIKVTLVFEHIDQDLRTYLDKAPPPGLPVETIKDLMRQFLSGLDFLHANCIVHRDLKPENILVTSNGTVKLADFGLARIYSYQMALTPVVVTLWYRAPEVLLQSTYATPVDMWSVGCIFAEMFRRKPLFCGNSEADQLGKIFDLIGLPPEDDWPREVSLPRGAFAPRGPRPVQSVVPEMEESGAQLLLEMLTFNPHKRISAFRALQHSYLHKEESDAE
# T1 sequence (Q8C7D2 whole entry, looked up): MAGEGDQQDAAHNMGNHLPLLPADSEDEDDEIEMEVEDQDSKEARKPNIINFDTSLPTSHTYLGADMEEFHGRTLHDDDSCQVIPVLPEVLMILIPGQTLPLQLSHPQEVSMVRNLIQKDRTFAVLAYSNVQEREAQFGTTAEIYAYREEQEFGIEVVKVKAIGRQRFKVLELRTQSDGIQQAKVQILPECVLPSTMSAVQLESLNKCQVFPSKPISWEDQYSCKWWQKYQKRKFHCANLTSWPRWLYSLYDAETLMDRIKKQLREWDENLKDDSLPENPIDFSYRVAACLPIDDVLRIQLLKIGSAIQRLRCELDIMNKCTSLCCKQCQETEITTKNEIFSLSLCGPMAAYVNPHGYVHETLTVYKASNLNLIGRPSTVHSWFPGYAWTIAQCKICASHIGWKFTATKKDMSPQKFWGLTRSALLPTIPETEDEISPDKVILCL
# Protein cereblon/Cyclin-dependent kinase 2 (Mus musculus), sequence (Q8C7D2 whole entry, looked up, other chains not shown): as the sequence (Q8C7D2 whole entry, looked up) above
# Protein cereblon/Cyclin-dependent kinase 6 (Homo sapiens), sequence (Q00534 whole entry, looked up): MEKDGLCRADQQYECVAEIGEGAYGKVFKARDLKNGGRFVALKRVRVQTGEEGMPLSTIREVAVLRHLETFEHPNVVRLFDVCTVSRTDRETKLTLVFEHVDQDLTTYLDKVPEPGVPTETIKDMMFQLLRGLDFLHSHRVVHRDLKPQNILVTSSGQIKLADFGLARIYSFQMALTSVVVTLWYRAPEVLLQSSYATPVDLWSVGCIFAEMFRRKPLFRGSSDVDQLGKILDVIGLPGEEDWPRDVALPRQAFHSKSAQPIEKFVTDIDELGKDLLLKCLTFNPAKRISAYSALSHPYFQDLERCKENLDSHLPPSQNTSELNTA
# Protein cereblon/Cyclin-dependent kinase 6 (Homo sapiens), sequence (Q96SW2 whole entry, looked up): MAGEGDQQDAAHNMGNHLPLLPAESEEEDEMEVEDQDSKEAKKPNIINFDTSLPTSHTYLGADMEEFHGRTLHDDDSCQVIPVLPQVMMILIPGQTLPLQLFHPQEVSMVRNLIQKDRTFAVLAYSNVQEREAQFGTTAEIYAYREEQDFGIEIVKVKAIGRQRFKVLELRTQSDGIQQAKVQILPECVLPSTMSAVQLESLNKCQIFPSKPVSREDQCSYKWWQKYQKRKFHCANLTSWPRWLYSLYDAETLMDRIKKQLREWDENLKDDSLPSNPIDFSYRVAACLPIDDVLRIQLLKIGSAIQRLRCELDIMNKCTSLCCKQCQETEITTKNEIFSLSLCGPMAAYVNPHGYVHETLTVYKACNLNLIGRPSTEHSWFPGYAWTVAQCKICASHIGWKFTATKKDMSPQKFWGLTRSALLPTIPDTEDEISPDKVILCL
# Protein cereblon/Cyclin-dependent kinase 4 (Homo sapiens), sequence (P11802 2-303 limits assumed): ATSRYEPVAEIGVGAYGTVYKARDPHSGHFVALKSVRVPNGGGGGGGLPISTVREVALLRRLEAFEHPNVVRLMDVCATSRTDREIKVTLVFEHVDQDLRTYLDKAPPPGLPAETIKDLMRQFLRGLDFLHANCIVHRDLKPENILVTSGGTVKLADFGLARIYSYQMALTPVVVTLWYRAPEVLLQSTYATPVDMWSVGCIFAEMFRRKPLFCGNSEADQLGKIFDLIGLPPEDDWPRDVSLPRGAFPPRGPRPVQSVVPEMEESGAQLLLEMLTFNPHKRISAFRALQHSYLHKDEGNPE
# Protein cereblon/Cyclin-dependent kinase 4 (Homo sapiens), sequence (Q96SW2 whole entry partner): as the sequence (Q96SW2 whole entry, looked up) above
smiles,measurement,setting,value
CN(C)C(=O)c1cc2cnc(Nc3ccc(C(=O)NCCCCCCNc4cccc5c4C(=O)N(C4CCC(=O)NC4=O)C5=O)cc3)nc2n1C1CCCC1 (stereo not drawn),Activity,[1],Tde
same,Activity,A-375 [2],5.54%
same,Activity,B16-F10 [3],0.081%
same,Activity,A-375 [4],Dose-dependent effect
same,Activity,[5],Dose-dependent effect
same,Activity,B16-F10 [6],93.6%
same,Activity,[7],Dose-dependent effect
same,Activity,A-375 [8],14.8%
same,Activity,B16-F10 [9],Dose-dependent effect
same,Activity,A-375 [10],Dose-dependent effect
same,Activity,[11],Tde
same,Activity,A-375 [12],Active
same,Activity,A-375 [13],Dose-dependent effect
same,Activity,[14],inactive
same,AUC,[15],161 µg·h/mL
same,Activity,[16],inactive
same,Activity,[17],inactive
same,Activity,A-375 [18],9.57%
same,Activity,B16-F10 [19],7.15%
same,Activity,A-375 [20],67.64%
same,Activity,B16-F10 [21],6.13%
same,Activity,B16-F10 [22],Active
same,Activity,B16-F10 [23],19.56%
same,Activity,B16-F10 [24],0.14%
same,Activity,B16-F10 [25],Active
same,Activity,[26],Dose-dependent effect
same,Activity,A-375 [27],13.67%
same,viability at 0.5 µM,B16-F10 [28],4.73%
